Measurements as given in ChEMBL document CHEMBL4376814, “Novel cyclin-dependent kinase 9 (CDK9) inhibitor with suppression of cancer stemness activity against non-small-cell lung cancer” (Eur J Med Chem, 2019).
pIC50: −log10 of the molar value. Active and inactive are the calls of the source. The calls are words filed in the database; no cut-off is given here.

Tests used:
[1] = target: Tyrosine-protein kinase JAK1 (Homo sapiens) (UniProt P23458); experiment: Inhibition of recombinant human JAK1 (866 to end residues) at 1 uM using GEEPLYWSFPAKKK as substrate measured after 40 mins in presence of [gamma33P]ATP by scintillation counting method relative to control
[2] = target: Muscle, skeletal receptor tyrosine-protein kinase (Homo sapiens) (UniProt O15146); experiment: Inhibition of recombinant human MUSK (530 to end residues) at 1 uM using myelin basic protein as substrate measured after 40 mins in presence of [gamma33P]ATP by scintillation counting method relative to control
Sequence of Muscle, skeletal receptor tyrosine-protein kinase (Homo sapiens) (O15146 whole entry): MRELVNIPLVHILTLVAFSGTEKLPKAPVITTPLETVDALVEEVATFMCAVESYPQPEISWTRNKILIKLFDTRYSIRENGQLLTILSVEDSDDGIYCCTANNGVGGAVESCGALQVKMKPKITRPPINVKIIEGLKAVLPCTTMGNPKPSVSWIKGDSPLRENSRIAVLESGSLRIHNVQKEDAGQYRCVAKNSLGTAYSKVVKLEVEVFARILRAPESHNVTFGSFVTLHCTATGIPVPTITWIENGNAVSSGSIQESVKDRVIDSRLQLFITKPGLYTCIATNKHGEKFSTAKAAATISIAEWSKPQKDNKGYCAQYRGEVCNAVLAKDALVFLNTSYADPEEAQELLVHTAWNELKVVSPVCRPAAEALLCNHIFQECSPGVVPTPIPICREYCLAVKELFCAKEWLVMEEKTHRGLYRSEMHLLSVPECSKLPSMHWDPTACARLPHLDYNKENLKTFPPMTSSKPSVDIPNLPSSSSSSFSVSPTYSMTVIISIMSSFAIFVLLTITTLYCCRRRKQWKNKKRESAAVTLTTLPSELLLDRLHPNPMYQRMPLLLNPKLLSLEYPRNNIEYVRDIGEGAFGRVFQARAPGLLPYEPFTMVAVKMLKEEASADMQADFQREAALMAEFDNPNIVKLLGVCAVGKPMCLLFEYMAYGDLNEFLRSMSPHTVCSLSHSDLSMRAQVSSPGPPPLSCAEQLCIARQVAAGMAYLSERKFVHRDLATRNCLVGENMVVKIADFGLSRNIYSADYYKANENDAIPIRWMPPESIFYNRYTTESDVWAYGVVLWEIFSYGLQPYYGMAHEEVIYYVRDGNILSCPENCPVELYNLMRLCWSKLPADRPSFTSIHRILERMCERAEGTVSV

[3] = target: Serine/threonine-protein kinase mTOR (Homo sapiens) (UniProt P42345); experiment: Inhibition of recombinant full-length human mTOR at 1 uM after 40 mins in presence of [gamma33P]ATP by scintillation counting method relative to control
[4] = target: Phosphatidylinositol 4-phosphate 3-kinase C2 domain-containing subunit alpha (Homo sapiens) (UniProt O00443); experiment: Inhibition of recombinant human PI3KC2alpha (299 to end residues) at 1 uM using phosphatidylinositol as substrate measured after 40 mins by HTRF assay relative to control
[5] = target: Testis-specific serine/threonine-protein kinase 4 (Homo sapiens) (UniProt Q6SA08); experiment: Inhibition of recombinant full-length human TSSK4 at 1 uM using KKLNRTLSFAEPG as substrate measured after 40 mins in presence of [gamma33P]ATP by scintillation counting method relative to control
Sequence of Testis-specific serine/threonine-protein kinase 4 (Homo sapiens) (Q6SA08 whole entry): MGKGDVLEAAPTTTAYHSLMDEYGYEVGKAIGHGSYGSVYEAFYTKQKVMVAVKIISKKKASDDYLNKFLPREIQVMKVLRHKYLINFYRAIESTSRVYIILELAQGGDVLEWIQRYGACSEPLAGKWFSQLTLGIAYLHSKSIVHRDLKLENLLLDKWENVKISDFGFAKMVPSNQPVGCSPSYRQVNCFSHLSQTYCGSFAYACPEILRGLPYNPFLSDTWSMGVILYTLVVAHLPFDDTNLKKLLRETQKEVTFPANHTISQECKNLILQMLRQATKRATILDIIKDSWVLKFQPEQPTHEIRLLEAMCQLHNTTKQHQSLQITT

[6] = test system: NCI-H1299; experiment: Induction of apoptosis in human H1299 cells assessed as early apoptotic cells at 0.25 uM after 48 hrs by AnnexinV-FITC/PI staining-based flow cytometric analysis (reference value: 0.248%); format: functional
[7] = test system: A549; experiment: Induction of apoptosis in human A549 cells assessed as viable cells at 1 uM after 48 hrs by AnnexinV-FITC/PI staining-based flow cytometric analysis (reference value: 88.8%); format: functional; details: A549, 48 h, read-out: Activity
[8] = target: Tyrosine-protein kinase ABL1 (Homo sapiens) (UniProt P00519); experiment: Inhibition of human ABL1 at 1 uM using EAIYAAPFAKKK as substrate measured after 40 mins by [gamma33P]ATP by scintillation counting method relative to control
In short: (§1)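 Percent inhibition of kinase activity at a single compound concentration, measured by the outsourced Eurofins KinaseProfiler panel. Values are the mean of two independent experiments.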

[9] = test system: Tyrosine-protein kinase ABL1 (Homo sapiens), P00519 [H396P]; experiment: Inhibition of recombinant human ABL H396P mutant (27 to end residues) at 1 uM using EAIYAAPFAKKK as substrate measured after 40 mins in presence of [gamma33P]ATP by scintillation counting method relative to control
[10] = target: Phosphorylase b kinase gamma catalytic chain, skeletal muscle/heart isoform (Homo sapiens) (UniProt Q16816); experiment: Inhibition of recombinant full-length human PhKgamma1 at 1 uM using KKLNRTLSFAEPG as substrate measured after 120 mins in presence of [gamma33P]ATP by scintillation counting method relative to control
Sequence of Phosphorylase b kinase gamma catalytic chain, skeletal muscle/heart isoform (Homo sapiens) (Q16816 whole entry, looked up, canonical isoform): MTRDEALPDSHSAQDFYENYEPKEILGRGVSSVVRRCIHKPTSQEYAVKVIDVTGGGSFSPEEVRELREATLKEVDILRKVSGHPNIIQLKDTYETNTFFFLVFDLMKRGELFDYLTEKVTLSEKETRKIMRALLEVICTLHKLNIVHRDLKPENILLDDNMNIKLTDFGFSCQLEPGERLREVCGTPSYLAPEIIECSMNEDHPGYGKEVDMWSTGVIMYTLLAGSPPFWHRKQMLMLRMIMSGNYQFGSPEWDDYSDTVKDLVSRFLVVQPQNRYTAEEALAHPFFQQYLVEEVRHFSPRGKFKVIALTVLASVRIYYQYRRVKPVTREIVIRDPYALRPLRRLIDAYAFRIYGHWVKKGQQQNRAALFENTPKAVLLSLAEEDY

[11] = test system: Serine/threonine-protein kinase D1 (Homo sapiens), Q15139 [UNDEFINED MUTATION]; experiment: Inhibition of recombinant full-length human PKCmu R135A mutant at 1 uM using KKLNRTLSVA as substrate measured after 40 mins in presence of [gamma33P]ATP by scintillation counting method relative to control
[12] = target: Calcium/calmodulin-dependent protein kinase type 1D (Homo sapiens) (UniProt Q8IU85); experiment: Inhibition of recombinant full-length human CaMK1delta at 1 uM using calmodulin as substrate measured after 40 mins in presence of [gamma33P]ATP by scintillation counting method relative to control
[13] = target: Mitogen-activated protein kinase kinase kinase 2 (Homo sapiens) (UniProt Q9Y2U5); experiment: Inhibition of full-length recombinant human MEKK2 at 1 uM using myelin basic protein as substrate measured after 40 mins in presence of [gamma33P]ATP by scintillation counting method relative to control; in short: as §1
Sequence of Mitogen-activated protein kinase kinase kinase 2 (Homo sapiens) (Q9Y2U5 whole entry): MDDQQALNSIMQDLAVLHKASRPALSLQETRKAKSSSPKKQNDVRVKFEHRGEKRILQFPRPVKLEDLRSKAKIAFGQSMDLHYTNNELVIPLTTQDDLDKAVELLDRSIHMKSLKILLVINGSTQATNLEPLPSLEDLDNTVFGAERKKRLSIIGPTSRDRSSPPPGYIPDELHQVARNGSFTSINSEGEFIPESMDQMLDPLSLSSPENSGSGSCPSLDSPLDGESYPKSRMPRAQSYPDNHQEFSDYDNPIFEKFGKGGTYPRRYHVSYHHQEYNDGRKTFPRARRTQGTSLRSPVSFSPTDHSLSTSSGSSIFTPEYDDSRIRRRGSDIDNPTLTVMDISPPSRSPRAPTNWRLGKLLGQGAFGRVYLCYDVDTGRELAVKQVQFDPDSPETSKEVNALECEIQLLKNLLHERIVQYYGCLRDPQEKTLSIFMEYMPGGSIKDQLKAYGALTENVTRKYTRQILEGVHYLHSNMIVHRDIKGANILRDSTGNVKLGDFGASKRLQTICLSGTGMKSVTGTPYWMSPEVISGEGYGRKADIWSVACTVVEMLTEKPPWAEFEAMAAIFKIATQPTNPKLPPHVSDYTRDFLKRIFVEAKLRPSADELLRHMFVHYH

[14] = target: Mast/stem cell growth factor receptor Kit (Homo sapiens) (UniProt P10721); experiment: Inhibition of recombinant human cKit (544 to end residues) at 1 uM using Poly(Glu,Tyr) 4:1 as substrate measured after 40 mins in presence of [gamma33P]ATP by scintillation counting method relative to control
In short: (§2)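 Single-point inhibition at 1 µM was measured in the Eurofins KinaseProfiler panel. Values are the mean of two independent experiments.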

[15] = target: Dual specificity protein kinase CLK3 (Homo sapiens) (UniProt P49761); experiment: Inhibition of full length recombinant human CLK3 at 1 uM using ERMRPRKRQGSVRRRV as substrate measured after 40 mins in presence of [gamma33P]ATP by scintillation counting method relative to control
[16] = test system: Proto-oncogene tyrosine-protein kinase Src (Homo sapiens), P12931 [T341M]; experiment: Inhibition of recombinant full-length human Src T341M mutant at 1 uM using GGEEEEYFELVKKKK as substrate measured after 40 mins in presence of [gamma33P]ATP by scintillation counting method relative to control
Sequence of Proto-oncogene tyrosine-protein kinase Src (Homo sapiens), P12931 [T341M] (P12931 whole entry T341M, looked up, the tested form may be a part): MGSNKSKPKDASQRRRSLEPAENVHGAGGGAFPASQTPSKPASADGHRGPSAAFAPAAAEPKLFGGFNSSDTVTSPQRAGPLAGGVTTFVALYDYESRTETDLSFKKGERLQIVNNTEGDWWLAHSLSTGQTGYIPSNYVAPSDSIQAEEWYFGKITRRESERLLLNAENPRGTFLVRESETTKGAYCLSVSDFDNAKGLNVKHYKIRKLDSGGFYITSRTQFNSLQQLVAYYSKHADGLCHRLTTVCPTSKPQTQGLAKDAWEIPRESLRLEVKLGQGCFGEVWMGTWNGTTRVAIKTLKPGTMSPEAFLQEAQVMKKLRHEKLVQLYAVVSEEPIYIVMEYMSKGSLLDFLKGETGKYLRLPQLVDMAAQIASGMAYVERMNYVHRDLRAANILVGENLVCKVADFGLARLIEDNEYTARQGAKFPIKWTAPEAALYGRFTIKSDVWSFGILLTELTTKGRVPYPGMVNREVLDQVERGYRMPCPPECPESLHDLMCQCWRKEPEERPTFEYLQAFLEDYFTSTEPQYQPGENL

[17] = target: Rho-associated protein kinase 1 (Homo sapiens) (UniProt Q13464); experiment: Inhibition of recombinant human ROCK1 (17 to 535 residues) at 1 uM using KEAKEKRQEQIAKR as substrate incubated for 40 mins in presence of [gamma-33P]ATP by radiometric assay relative to control; in short: as §2
Sequence of Rho-associated protein kinase 1 (Homo sapiens) (Q13464 2-1354 limits assumed): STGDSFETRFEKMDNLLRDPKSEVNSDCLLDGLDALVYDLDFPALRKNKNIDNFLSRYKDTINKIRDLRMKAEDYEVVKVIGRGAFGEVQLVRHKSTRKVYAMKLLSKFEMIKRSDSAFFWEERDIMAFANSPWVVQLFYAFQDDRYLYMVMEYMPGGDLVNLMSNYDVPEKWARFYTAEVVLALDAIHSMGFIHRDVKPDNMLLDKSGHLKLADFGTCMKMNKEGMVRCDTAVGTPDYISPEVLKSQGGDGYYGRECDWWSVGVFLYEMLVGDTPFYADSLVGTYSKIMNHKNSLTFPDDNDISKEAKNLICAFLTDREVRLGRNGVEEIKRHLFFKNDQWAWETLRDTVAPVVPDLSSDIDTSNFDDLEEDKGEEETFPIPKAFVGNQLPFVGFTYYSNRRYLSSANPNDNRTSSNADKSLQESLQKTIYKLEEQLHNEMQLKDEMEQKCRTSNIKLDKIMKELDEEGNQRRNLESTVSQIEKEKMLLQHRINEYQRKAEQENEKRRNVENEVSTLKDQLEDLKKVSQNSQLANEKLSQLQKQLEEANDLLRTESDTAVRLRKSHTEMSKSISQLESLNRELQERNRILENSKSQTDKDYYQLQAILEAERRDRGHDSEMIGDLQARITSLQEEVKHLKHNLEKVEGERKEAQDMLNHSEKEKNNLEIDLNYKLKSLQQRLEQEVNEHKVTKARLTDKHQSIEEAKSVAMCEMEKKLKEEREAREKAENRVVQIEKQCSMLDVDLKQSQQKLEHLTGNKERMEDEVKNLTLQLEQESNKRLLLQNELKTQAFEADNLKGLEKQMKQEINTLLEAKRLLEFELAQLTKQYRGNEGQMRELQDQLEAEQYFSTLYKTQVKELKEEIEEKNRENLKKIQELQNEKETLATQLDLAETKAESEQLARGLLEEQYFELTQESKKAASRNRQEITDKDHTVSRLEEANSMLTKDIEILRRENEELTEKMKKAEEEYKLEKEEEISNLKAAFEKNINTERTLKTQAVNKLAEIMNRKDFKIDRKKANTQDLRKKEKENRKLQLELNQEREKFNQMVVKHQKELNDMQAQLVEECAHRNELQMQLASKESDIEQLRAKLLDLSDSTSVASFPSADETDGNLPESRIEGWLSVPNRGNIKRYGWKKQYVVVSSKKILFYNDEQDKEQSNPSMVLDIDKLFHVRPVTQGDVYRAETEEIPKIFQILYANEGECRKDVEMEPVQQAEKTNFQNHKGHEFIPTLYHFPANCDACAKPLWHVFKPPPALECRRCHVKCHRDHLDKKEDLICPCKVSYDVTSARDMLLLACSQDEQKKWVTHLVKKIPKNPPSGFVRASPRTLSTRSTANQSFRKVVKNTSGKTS

[18] = target: Cyclin-dependent kinase 9 (Homo sapiens) (UniProt P50750); details: A549, 0.25 uM
Sequence of Cyclin-dependent kinase 9 (Homo sapiens) (P50750 whole entry): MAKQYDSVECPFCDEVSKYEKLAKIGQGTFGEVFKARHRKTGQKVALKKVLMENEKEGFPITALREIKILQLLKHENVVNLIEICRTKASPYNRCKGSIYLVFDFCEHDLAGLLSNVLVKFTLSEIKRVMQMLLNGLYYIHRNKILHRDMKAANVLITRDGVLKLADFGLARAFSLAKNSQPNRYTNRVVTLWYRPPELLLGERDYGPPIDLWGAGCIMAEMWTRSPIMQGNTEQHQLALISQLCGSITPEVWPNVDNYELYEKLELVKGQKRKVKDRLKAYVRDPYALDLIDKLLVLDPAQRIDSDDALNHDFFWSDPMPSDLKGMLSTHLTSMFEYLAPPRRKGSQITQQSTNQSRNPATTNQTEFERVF

[19] = test system: Jurkat; experiment: Antiproliferative activity against human Jurkat cells assessed as inhibition of cell viability after 72 hrs by CCK-8 assay; format: functional, cell-based
In short: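 Cells kept at 37 °C, 5% CO2 in DMEM or RPMI-1640 with 10% FBS and 1% penicillin/streptomycin, then seeded at 3000 cells/well (adherent) or 10,000 cells/well (suspension). Exposed to a range of concentrations for 72 h. CCK-8 added for 1-4 h before reading A450. […] Three independent experiments.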

[20] = target: Casein kinase I isoform gamma-1 (Homo sapiens) (UniProt Q9HCP0); experiment: Inhibition of recombinant human CK1gamma1 (25 to 355 residues) at 1 uM using KRRRALS(p)VASLPGL as substrate measured after 40 mins in presence of [gamma33P]ATP by scintillation counting method relative to control; in short: as §2
Sequence of Casein kinase I isoform gamma-1 (Homo sapiens) (Q9HCP0 whole entry, looked up, the tested form may be a part, canonical isoform): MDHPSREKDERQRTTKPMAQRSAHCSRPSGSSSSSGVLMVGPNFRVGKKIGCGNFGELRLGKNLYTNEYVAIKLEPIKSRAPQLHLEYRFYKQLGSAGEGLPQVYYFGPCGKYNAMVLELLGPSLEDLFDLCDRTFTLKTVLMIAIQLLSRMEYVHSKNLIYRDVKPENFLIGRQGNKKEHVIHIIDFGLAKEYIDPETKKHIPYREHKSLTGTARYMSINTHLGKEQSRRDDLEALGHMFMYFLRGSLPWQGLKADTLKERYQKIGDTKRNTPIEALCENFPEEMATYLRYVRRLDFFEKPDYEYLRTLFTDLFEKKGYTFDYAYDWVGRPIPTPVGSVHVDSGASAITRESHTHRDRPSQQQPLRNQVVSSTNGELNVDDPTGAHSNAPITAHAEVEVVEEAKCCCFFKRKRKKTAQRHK

[21] = target: CDK6/cyclin D3 (Homo sapiens) (UniProt P30281+Q00534); experiment: Inhibition of recombinant full-length human CDK6/cyclinD3 at 1 uM using Histone H1 as substrate measured after 40 mins in presence of [gamma33P]ATP by scintillation counting method relative to control; format: protein-complex assay
[22] = target: Tribbles homolog 2 (Homo sapiens) (UniProt Q92519); experiment: Inhibition of recombinant full-length human TRB2 at 1 uM using RRRFRPASPLRGPPK as substrate measured after 120 mins in presence of [gamma33P]ATP by scintillation counting method relative to control

For `CN(C)C(=O)c1cc2cnc(Nc3ccc(NC(=O)CCCCCCCN=C=S)cc3)nc2n1C1CCCC1`, the inhibition [1] was 77%, the inhibition [2] was 66% and the inhibition [3] was -1%. It also gave an inhibition [4] of -3%, an inhibition [5] of -7% and an Activity [6] of 0.432%. For the same compound, the viability at 1 µM [7] was 74.8%, the inhibition [8] was 88% and the inhibition [9] was 35%. The inhibition [10] was 71%, the inhibition [11] was 3% and the inhibition [12] was 3%. The inhibition [13] was 27%, the inhibition [14] was 26% and the inhibition [15] was 37%. The inhibition [16] was 20%, the inhibition [17] was 11% and the inhibition [18] was “Active”. For the same compound, the pIC50 [19] was 5.47, the inhibition [20] was 11% and the inhibition [21] was 79%. The inhibition [22] was 22%.
